Experimental data published in PubChem BioAssay AID651654 (Broad Institute, 2012).
Values joined by “and” are separate entries in the source; they are usually repeats but may differ in a detail not shown here. Equal values may be shown once. The whole screen tested about 360,000 compounds, of which about 740 (0.21%) were called active. The entries come from a sample that favours actives as a whole. A number with no mark means an inactive call.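 How the source made its calls: active means mean lysis activity across replicates of at least 80%, whatever share of replicates individually reach that level; inactive means mean lysis activity below 80%.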

Assay: Cryptococcus neoformans cell lysis inducers, primary screen, AK release luminescence, single concentration (AID 651654)
Conditions: C. neoformans lysis, adenylate kinase release luminescence, 4 h; at 15 µM; hits give high values; normalised: neutral wells 0, clomiphene wells 100
Outline: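 Assay system: log-phase C. neoformans yeast / Quantity: yeast cell density of 5 × 10^6 cells/mL / Medium: fresh YPD growth medium / Compound: single dose / Timing: static 4 h at 37 °C with compound, 1 h detection / Measured by: adenylate kinase release luminescence / Read-out: lysis from increased AK signal / Benchmarks: Clomiphene as positive lysis control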

SMILES	lysis activity
O=C(c1ccncc1)N1CC[C@@H]2[C@H]1c1cc(Br)ccc1N[C@@H]2CO	-16.8%
COc1cccc(S(=O)(=O)N(C)C[C@@H]2Oc3ncc(-c4cccc(C(=O)N(C)C)c4)cc3C(=O)N([C@H](C)CO)C[C@@H]2C)c1	2.06%
O=C(NC[C@@H]1[C@@H](c2ccccc2)[C@H](CO)N1C(=O)C1CCC1)NC1CCCC1	94.8% (active)
Cc1ccc(S(=O)(=O)Nc2ccc3c(c2)C(=O)N([C@@H](C)CO)C[C@@H](C)[C@@H](CN(C)Cc2ccc(C(F)(F)F)cc2)OCCCC[C@@H](C)O3)cc1	54.9%
Cc1ccc(OCC(=O)Nc2ccc(C(=O)O)cc2NC(=O)COc2ccc(C)c(C)c2)cc1C	-1.83%
C[C@H]1CN([C@@H](C)CO)C(=O)c2ccccc2-c2ccccc2CO[C@H]1CN(C)S(=O)(=O)c1cccc(C#N)c1	82.9% (active)
C[C@@H]1CN([C@H](C)CO)C(=O)CCCn2cc(nn2)CO[C@@H]1CN(C)Cc1ccccc1C(=O)O	-0.638%
Cn1cnc(CCNC(=O)C[C@@H]2CC[C@@H]3[C@H](COC[C@@H](O)CN3C(=O)Nc3ccccc3)O2)c1	1.75%
C[C@H](CO)N1C[C@H](C)[C@@H](CN(C)Cc2ccc(C(=O)Nc3ccccc3N)cc2)Oc2c(NC(=O)C3CC3)cccc2C1=O	-0.959%
Cc1ccc(S(=O)(=O)Nc2cccc3c2O[C@@H](CN(C)CC2CCCCC2)[C@H](C)CN([C@@H](C)CO)C3=O)cc1	-1.1%
C[C@@H]1CN([C@@H](C)CO)C(=O)c2cccc(NC(=O)C3CC3)c2O[C@@H]1CN(C)C	80.7% (active)
C[C@@H]1CN([C@H](C)CO)C(=O)c2cc(C#CC3CC3)cnc2O[C@@H]1CN(C)Cc1cccc(C(=O)O)c1	-8.03%
C[C@H]1CN([C@@H](C)CO)C(=O)c2cccc(NC(=O)Nc3ccccc3)c2O[C@@H]1CN(C)S(C)(=O)=O	0.333%
CCCC#Cc1ccc2c(c1)O[C@@H](CN(C)C(=O)c1cccnc1)[C@H](C)CN([C@H](C)CO)S2(=O)=O	-4.36%
COc1ccc(C#Cc2cnc3c(c2)C(=O)N([C@@H](C)CO)C[C@H](C)[C@@H](CN(C)CC2CCOCC2)O3)cc1	0.473%
CC(=O)N1[C@H](CO)[C@@H](c2ccc(-c3ccccc3)cc2)[C@H]1CNC(=O)C1CC1	73.3%
Cc1noc(C)c1S(=O)(=O)Nc1ccc2c(c1)C(=O)N([C@H](C)CO)C[C@@H](C)[C@@H](CN(C)Cc1ccccc1)OCCCC[C@@H](C)O2	0.357%
CCC(=O)N1C[C@@H](C)[C@H](OC)CN(C)C(=O)c2ccc(NC(=O)c3ccc(F)cc3)cc2OC[C@@H]1C	-5.87%
C[C@@H]1CCCCO[C@H](CN(C)S(C)(=O)=O)[C@@H](C)CN([C@H](C)CO)C(=O)c2cc(NC(=O)Nc3ccc4c(c3)OCO4)ccc2O1	50.4%
COc1cccc(S(=O)(=O)Nc2ccc3c(c2)[C@H]2C[C@H](CC(=O)O)O[C@H](CO)[C@H]2O3)c1	-0.106%

SMILES	lysis activity
CCN(C[C@H]1[C@H](c2ccccc2)[C@H](CO)N1C(=O)C1CC1)C(=O)NC1CCCC1	3.3%
COC(=O)C[C@@H]1CC[C@@H]2[C@H](COc3ccc(NC(=O)Nc4cccc(F)c4)cc3C(=O)N2C)O1	5.11%
COc1cccc(-c2ccc3n(c2=O)C[C@@H]2[C@@H](CO)[C@H](C(=O)NCC4CC4)N(C(=O)NC(C)C)[C@H]32)c1	-2.16%
Cc1ccc(S(=O)(=O)Nc2ccc3c(c2)C(=O)N([C@@H](C)CO)C[C@H](C)[C@H](CN(C)C(=O)Nc2ccc(C(F)(F)F)cc2)O3)cc1	100% (active)
CO[C@H]1CN(C)C(=O)c2cc(NC(=O)Nc3cccc(F)c3)ccc2OC[C@@H](C)N(C)C[C@@H]1C	7.44%
Cc1noc(C)c1S(=O)(=O)Nc1ccc2c(c1)C(=O)N([C@@H](C)CO)C[C@H](C)[C@H](CN(C)CC1CCCCC1)OCCCC[C@H](C)O2	1.9%
COc1cccc(S(=O)(=O)N2C[C@@H](O)COC[C@H]3O[C@H](CC(=O)N4CCCCC4)CC[C@@H]32)c1	52.9%
CO[C@H]1CN(C)C(=O)c2cc(NC(=O)Nc3cccc(F)c3)ccc2OC[C@@H](C)N(C)C[C@H]1C	18.3%
C/C=C/c1ccc2c(c1)O[C@H](CN(C)C(=O)Nc1ccc(OC)cc1)[C@@H](C)CN([C@H](C)CO)S2(=O)=O	-3.44%
CCCNC(=O)Nc1ccc2c(c1)OC[C@H](C)N(Cc1ccccc1)C[C@H](C)[C@H](OC)CN(C)C2=O	-0.367%
CN1CCN(C(=O)c2cc3c(c(-c4cccc(-c5ccc(C(=O)N(C)C)cc5)c4)n2)[C@@H](CCO)N([S@](=O)C(C)(C)C)C3)CC1	-8.88%
COc1ccccc1C#Cc1ccc2c(c1)O[C@H](CN(C)Cc1cccnc1)[C@@H](C)CN([C@H](C)CO)S2(=O)=O	3.3%
CO[C@@H]1CN(C)C(=O)c2ccc(NC(=O)C3CCC3)cc2OC[C@H](C)NC[C@H]1C	1.85%
C[C@H]1CN([C@@H](C)CO)C(=O)Cc2cc(NC(=O)Nc3cccc4ccccc34)ccc2O[C@@H]1CN(C)C	5.63%
C[C@@H]1CN([C@@H](C)CO)C(=O)Cc2cc(NC(=O)Nc3ccc4c(c3)OCO4)ccc2O[C@@H]1CN(C)CC1CCCCC1	5.47%
CNC[C@H]1Oc2ccc(NS(=O)(=O)c3ccc(F)cc3)cc2C(=O)N([C@@H](C)CO)C[C@@H]1C	3.02%
COc1ccc(S(=O)(=O)N(C)C[C@@H]2Oc3ccc(NC(=O)Nc4c(C)noc4C)cc3C(=O)N([C@H](C)CO)C[C@@H]2C)cc1	-0.689% and -2.77%
COc1ccc(C2=Nc3ccccc3NC(=O)C2N(C(=O)c2cc3ccccc3[nH]2)c2ccccc2)cc1 (stereo not given)	101% (active)
O=C(CN1CCOCC1)NC[C@@H]1N[C@@H](CO)[C@@H]1c1ccc(-c2ccccc2)cc1	4.94%
